Sampled rows, rich in hits. Any-hit rate of the full collection: about 2%.
SR-BI uptake up: SR-BI HDL lipid transfer activation; actives 0.096% (n = 320,000); activation, % at 12.5 µM; CHO ldlA[mSR-BI] cells, DiI-HDL uptake fluorescence, 3 h; 100 = double the neutral-control signal;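 active means mean replicate activation of at least 60% and every replicate at or above 60%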;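 further: 0% = median plate neutral-control signal and 100% = twice that signal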
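Test system: SR-BI-overexpressing, LDLR-lacking CHO cells; Medium: Ham's F12 with 0.5% BSA, HEPES 25 mM, pH 7.4; Schedule: 3 h, 37 °C; Technique: bottom-read fluorescence, 550/595 nm.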
dFosB act: enhances mouse delta FosB homodimer DNA binding; P13346; actives 0.99% (n = 340,000); AID 493131; activation, % at 25 µM; purified delta FosB, TAMRA-CDK5 oligo fluorescence polarization; percent of positive-control signal above neutral wells;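 active means mean activation above about 17%, with every replicate also reaching it, limit read from the data, passing the limit was not always enough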
CDK5 p35 inh: blocks human CDK5/p35 kinase activity; Recombinant CDK5/p35, ADP-Glo luminescence, 60 min; inhibition, % at 10 µM; actives 0.01% (n = 330,000); AID 488839;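 active means highest replicate inhibition of at least 50% and at least 75% of replicates reaching 50%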;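 further: plate controls were DMSO neutral control for no effect and GW8510 at 10 µM for full effect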
SR-BI HDL uptake: inhibitors of mouse SR-BI mediated HDL lipid uptake; Q61009; ldlA[mSR-BI] CHO cells, DiI-HDL uptake fluorescence, 3 h; inhibition, % at 12.5 µM; actives 0.96% (n = 320,000);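 active means mean replicate inhibition of at least 70% and a set share of replicates each scoring 70 or more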;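 further: 0% = median of neutral control wells and 100% = median of positive control wells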
Target sequence (Q61009 whole entry, looked up): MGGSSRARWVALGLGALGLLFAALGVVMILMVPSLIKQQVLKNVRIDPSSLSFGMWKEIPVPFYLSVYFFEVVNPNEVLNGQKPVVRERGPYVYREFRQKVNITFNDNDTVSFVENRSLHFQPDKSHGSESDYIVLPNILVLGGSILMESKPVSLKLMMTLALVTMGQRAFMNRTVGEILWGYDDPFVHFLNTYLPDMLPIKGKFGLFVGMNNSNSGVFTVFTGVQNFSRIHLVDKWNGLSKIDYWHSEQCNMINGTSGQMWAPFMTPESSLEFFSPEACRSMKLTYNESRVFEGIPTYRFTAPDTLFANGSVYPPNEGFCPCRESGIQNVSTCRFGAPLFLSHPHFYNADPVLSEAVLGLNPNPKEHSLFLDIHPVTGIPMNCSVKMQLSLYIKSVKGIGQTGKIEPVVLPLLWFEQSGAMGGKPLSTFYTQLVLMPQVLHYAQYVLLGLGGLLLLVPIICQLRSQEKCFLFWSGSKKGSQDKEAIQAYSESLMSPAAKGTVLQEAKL
Numbers without * were called inactive.

What do the screens show for `O=C(Nc1ccc(N2CCCC2)cc1)c1cc(Cl)ccc1Cl`?
SR-BI uptake up: -40; dFosB act: 135*; CDK5 p35 inh: -1; SR-BI HDL uptake: 40

What do the screens show for `CCOc1ccccc1N1CC(C(=O)NCCC2=CCCCC2)CC1=O` (stereo not drawn)?
SR-BI uptake up: -63; dFosB act: -2; CDK5 p35 inh: -5; SR-BI HDL uptake: 63

Results for COc1ccc(NS(=O)(=O)c2cccc(C(=O)NNC(=O)c3ccccc3O)c2)cc1 ?
SR-BI uptake up: -72; dFosB act: -7; CDK5 p35 inh: -3; SR-BI HDL uptake: 72*

What do the screens show for `CCCN1C(=O)/C(=C\C=C2\N(CC)c3ccccc3C2(C)C)SC1=S`?
SR-BI uptake up: -87; dFosB act: -99; CDK5 p35 inh: 0; SR-BI HDL uptake: 87*

Results for COc1ccc(-c2nc3ncccc3n2O)cc1 ?
SR-BI uptake up: -2; dFosB act: -1; CDK5 p35 inh: -1; SR-BI HDL uptake: 2

Results for O=C(Nc1ccccc1F)C1CCN(S(=O)(=O)c2cccc3nonc23)CC1 ?
SR-BI uptake up: 18; dFosB act: 1; CDK5 p35 inh: -2; SR-BI HDL uptake: -18

What do the screens show for `CN(C)CCNC(=O)c1cccc2nc3cccc(F)c3nc12`?
SR-BI uptake up: 14; dFosB act: 33*; CDK5 p35 inh: -2; SR-BI HDL uptake: -14

Results for COC(=O)c1ccccc1N=Nc1c(N)n[nH]c1N ?
SR-BI uptake up: 2; dFosB act: -4; CDK5 p35 inh: 1; SR-BI HDL uptake: -2

Results for O=C(CNCc1ccccn1)Nc1ccc([N+](=O)[O-])cc1C(=O)Nc1ccccc1F ?
dFosB act: -2; CDK5 p35 inh: -1

What do the screens show for `Cc1cc([N+](=O)[O-])ccc1NC(=O)CCC(=O)N1CCCC1`?
SR-BI uptake up: 2; dFosB act: -5; CDK5 p35 inh: 0; SR-BI HDL uptake: -2

Results for COc1ccc(CC(=O)Nc2cccc(-c3ccc4nncn4n3)c2)cc1OC ?
dFosB act: 63*; CDK5 p35 inh: 0

Results for Cc1ccccc1C(=O)N1CCN(c2ccc(NC(=O)c3cccc(OC(C)C)c3)cc2)CC1 ?
SR-BI uptake up: -74; dFosB act: -21; CDK5 p35 inh: 0; SR-BI HDL uptake: 74*

What do the screens show for `Cc1cccc(Nc2c([N+](=O)[O-])cc(C(=O)N3CC(=O)Nc4ccccc43)cc2[N+](=O)[O-])c1`?
SR-BI uptake up: -82; dFosB act: -9; CDK5 p35 inh: 1; SR-BI HDL uptake: 82*

What do the screens show for `COc1ccc(-c2cc(C(=O)Nc3c(C)n(C)n(-c4ccccc4)c3=O)no2)cc1`?
dFosB act: -8; CDK5 p35 inh: -5

What do the screens show for `CC(=O)c1ccc(NC(=O)CN2C(=O)/C(=C/C=C/c3ccccc3)SC2=S)cc1`?
SR-BI uptake up: -72; dFosB act: -2; CDK5 p35 inh: -4; SR-BI HDL uptake: 72*

What do the screens show for `O=[N+]([O-])c1cc([N+](=O)[O-])c(Oc2cccnc2Br)cc1NN1CCCCC1`?
SR-BI uptake up: 21; dFosB act: 4; CDK5 p35 inh: 3; SR-BI HDL uptake: -21

Results for Cc1ccc(CNC(=O)C(=O)NCC2CCCN2S(=O)(=O)c2cccs2)cc1 (stereo not drawn) ?
SR-BI uptake up: -4; dFosB act: -5; CDK5 p35 inh: -1; SR-BI HDL uptake: 4

Results for O=C(COC(=O)/C=C/c1ccccc1)NC1CCS(=O)(=O)C1 (stereo not drawn) ?
SR-BI uptake up: 11; dFosB act: -1; CDK5 p35 inh: 0; SR-BI HDL uptake: -11

How did COc1ccc(NS(=O)(=O)c2cc(NC(=O)c3cc(F)c(F)cc3Cl)ccc2N2CCOCC2)cc1 do in these assays?
SR-BI uptake up: -23; dFosB act: 21*; CDK5 p35 inh: 1; SR-BI HDL uptake: 23

Results for COc1ccccc1NC(=O)NNC(=O)c1ccc(-c2ccccc2)cc1 ?
SR-BI uptake up: 3; dFosB act: -9; CDK5 p35 inh: -4; SR-BI HDL uptake: -3

Results for Cc1cc(C)n(-c2cc(N3CCOCC3)nc(-c3ccccc3)n2)n1 ?
SR-BI uptake up: -85; dFosB act: -14; CDK5 p35 inh: -2; SR-BI HDL uptake: 85*

What do the screens show for `COc1ccc(C(=O)Nc2cccc([N+](=O)[O-])c2)cc1Br`?
SR-BI uptake up: -83; dFosB act: 6; CDK5 p35 inh: 0; SR-BI HDL uptake: 83*

How did CSCC[C@H](N)C(=O)N1CCC(C(=O)N[C@H](C(=O)NCc2ccccc2F)C(C)C)CC1 do in these assays?
SR-BI uptake up: 9; dFosB act: -2; CDK5 p35 inh: -1; SR-BI HDL uptake: -9

How did O=C(O)c1cc(O)c2c(c1)C(=O)c1cccc(O)c1C2=O do in these assays?
SR-BI uptake up: 5; dFosB act: -7; CDK5 p35 inh: 0; SR-BI HDL uptake: -5

How did CCCCc1ccc(NC(=O)CN2C(=O)C3CCCCC3C2=O)cc1 (stereo not drawn) do in these assays?
SR-BI uptake up: 6; dFosB act: -12; CDK5 p35 inh: 0; SR-BI HDL uptake: -6

How did Fc1ccc(-[n+]2nc(Nc3ccccc3)sc2-c2c3ccccc3cc3ccccc23)cc1 do in these assays?
SR-BI uptake up: -32; dFosB act: 31*; CDK5 p35 inh: -2; SR-BI HDL uptake: 32

How did O=C(/C=C/c1ccc(F)cc1)Nc1cccc(S(=O)(=O)N2CCOCC2)c1 do in these assays?
SR-BI uptake up: -74; dFosB act: -23; CDK5 p35 inh: -1; SR-BI HDL uptake: 74*

Results for N#Cc1cccc(C#N)c1Oc1ccc(N)cc1 ?
SR-BI uptake up: 7; dFosB act: 4; CDK5 p35 inh: -2; SR-BI HDL uptake: -7

How did O=C(N/N=C/c1ccccc1Br)c1cccc(S(=O)(=O)N2CCOCC2)c1 do in these assays?
SR-BI uptake up: -79; dFosB act: -7; CDK5 p35 inh: -9; SR-BI HDL uptake: 80*

Results for Cc1sc(NC(=O)C2=COCCO2)nc1-c1ccc(Cl)cc1 ?
SR-BI uptake up: -52; dFosB act: 0; CDK5 p35 inh: 0; SR-BI HDL uptake: 52

How did CN(C)/C=C1\C(=O)N(c2ccc(Cl)c(Cl)c2)CS1(=O)=O do in these assays?
SR-BI uptake up: 16; dFosB act: -2; CDK5 p35 inh: 3; SR-BI HDL uptake: -16

How did O=C(CCc1nc2ccccc2c(=O)[nH]1)N1CCCc2ccccc21 do in these assays?
SR-BI uptake up: -4; dFosB act: -11; CDK5 p35 inh: -3; SR-BI HDL uptake: 4

How did COc1ccc(NC(=O)Cn2nnc(C(=O)NCCc3ccccc3)c2N)c(OC)c1 do in these assays?
SR-BI uptake up: -40; dFosB act: 10; CDK5 p35 inh: -2; SR-BI HDL uptake: 40

What do the screens show for `O=C(Nc1nc2c(s1)CCCC2)c1cc(-c2ccccc2)nc2ccccc12`?
SR-BI uptake up: -39; dFosB act: -2; CDK5 p35 inh: 0; SR-BI HDL uptake: 39

How did CCOc1cc(C)ccc1OCc1nnc(SCC(=O)c2cccc([N+](=O)[O-])c2)n1CC do in these assays?
SR-BI uptake up: -88; dFosB act: -5; CDK5 p35 inh: 13; SR-BI HDL uptake: 88*

Source: PubChem (Broad Institute)
